Most compounds without a hit are left out; they make up all but 0.95% or so of the library.
CAL PDZ FP-1: CAL PDZ (human) peptide binding inhibition | Q9HD26 | purified CAL PDZ, TMR-peptide fluorescence polarization, 1 h | inhibition, % at 24.9 µM | 300,000 tested, 0.92% active;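 active means mean inhibition of at least 30% with at least half of replicates also reaching 30%; inconclusive means no clear call, values can overlap the other calls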;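 further: 0% = DMSO neutral control and 100% = excess unlabeled competitor peptide PRC23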
miR122 inh: miR-122 inhibition in Huh7 cells. activation (reporter increase), % at 12.5 µM. Huh7 miR-122 Renilla luciferase sensor, 48 h; neutral wells = 0, positive control = 100. 340,000 tested, 0.3% active;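 active means mean replicate activation score at least 90 and every replicate individually at or above 90; inconclusive means only one of the two criteria met; inactive means neither criterion met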;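 further: higher luciferase means less miR-122 activity so hits act as miR-122 inhibitors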
PvdQ inh: P. aeruginosa PvdQ acylase inhibition | purified PvdQ acylase, fluorescence plate reader | inhibition, % at 10 µM | 340,000 tested, 0.063% active | AID 488965; in the data active means inhibition above about 30%, passing the limit was not always enough; inconclusive means no clear call, values can overlap the other calls;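 further: 0% = vehicle neutral wells and 100% = reference inhibitor wells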
CAL PDZ FP-2: inhibitors of human CAL PDZ peptide binding; 330,000 tested, 0.02% active; purified CAL PDZ, TMR-peptide fluorescence polarization, 1 h; AID 504414; inhibition, % at 20 µM;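 active means highest replicate inhibition of at least 40%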;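 further: plate controls were DMSO neutral control wells for no effect and unlabeled competitor peptide control wells for full effect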
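Control set: unlabelled peptide and DMSO controls / Material: purified CerCALP PDZ construct / Timing: 1 h incubation at room temperature before polarization reading / Doses: 20 µM, one dose / Detection: fluorescence polarization (mP)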
Numbers without * were called inactive; ? = inconclusive; . = not tested or not shown; [ ] = dose if it differs, or a comment.

SMILES | CAL PDZ FP-1 | miR122 inh | PvdQ inh | CAL PDZ FP-2
CC1(C)CC(C(CC(=O)Nc2nccs2)c2ccccc2)CCO1 (stereo not given) | 4.3 | . | 4.1 | -0.4
Cc1cc(OCC(=O)Nc2ccc(S(=O)(=O)N3CCN(C)CC3)cc2)cc(C)c1Cl | -0.8 | . | -0.6 | -0.6
CCOc1ccccc1-n1c(COc2ccc(C)cc2)nnc1SCC(N)=O | -4.9 | 1.6 | 6.9 | 0.3
COc1ccc(-c2onc3ccc(Br)cc23)cc1 | -4.7 | -2.3 | 34.3* | -1.2
CNC(=O)c1ccccc1NC(=O)C1CC(=O)N(C(C)C)C1 (stereo not given) | -2.9 | -3.6 | -1.0 | -0.1
NC(=O)CNC(=O)c1cccc(Cl)c1 | -5.2 | -3.0 | -13.2 | -0.6
COc1ccc(S(=O)(=O)Nc2ccc(N3CCOCC3)cc2)cc1 | . | 0.7 | 13.6 | 0.8
COC(=O)C1C(O)=C(C=NCc2ccccc2)C(=O)CC1(C)C (stereo not given) | 1.4 | -2.9 | -12.3 | -0.2
O=C(c1ccccc1)C1CC1c1ccccc1 (stereo not given) | . | -3.2 | . | .
Cc1cc2ncc(S(C)(=O)=O)c(N)n2n1 | 55.6* | . | -13.4 | -1.0
C[C@@H]1CN([C@@H](C)CO)C(=O)Cc2cc(NC(=O)Nc3ccc(F)cc3)ccc2O[C@@H]1CN(C)Cc1ccc(C(=O)Nc2ccccc2N)cc1 | . | -4.8[16.7 µM] | . | .
Cc1nnc2sc(SCC(=O)Nc3cccc(Cl)c3)nn2c1=O | 99.5* | . | -21.3 | 12.3
Cn1cccc1C(C#N)c1ncc(C(F)(F)F)cc1Cl (stereo not given) | -1.7 | -6.7 | -0.8 | 0.0
COc1cnc(-c2ccccn2)nc1N(C)C | 72.7* | 10.9 | -9.5 | -0.4
COc1ccc(CNc2ccc(-c3ccccc3OC)nn2)cc1 | 55.5* | -7.9 | -3.7 | -1.3
Cc1ccc(Nc2nc(NCC3CCCO3)nc(N)c2[N+](=O)[O-])cc1C (stereo not given) | 30.5* | -3.1 | -7.7 | 0.1
O=S(=O)(NCc1ccc2c(c1)OCO2)c1ccccc1F | -8.1 | -1.0 | -5.4 | 0.3
COc1ccccc1N(CC(=O)Nc1cc(S(=O)(=O)N(C)C)ccc1C)S(=O)(=O)c1cccs1 | 67.9* | 10.1 | -18.1 | 6.6
CC(C)Oc1ccc2nnnn2n1 | 130.3* | -3.8 | -19.5 | .
CNC(=O)c1cc2cc(OC)ccc2n1CCN(Cc1ccccc1)Cc1ccccc1 | 0.1 | 3.0 | -16.2 | 2.6
C[C@H](CO)N1C[C@H](C)[C@H](CN(C)Cc2ccc(C(F)(F)F)cc2)Oc2c(NC(=O)Nc3ccccc3)cccc2C1=O | . | 25.7[16.7 µM] | . | .
COc1cccc(-c2cc(C(=O)O)no2)c1 | -0.9 | -2.1 | -5.2 | -2.0
Nc1nsc2ccccc12 | -1.8 | 3.6 | -11.0 | -2.2
O=[N+]([O-])c1ccc(CCn2ccnc2)cc1 | 4.8 | -2.2 | 8.3 | -1.1
O=C1CC2c3ccccc3C1C1C(=O)N(Cc3ccccc3)C(=O)C21 (stereo not given) | 34.9* | . | -17.4 | -0.8
SMILES | CAL PDZ FP-1 | miR122 inh | PvdQ inh | CAL PDZ FP-2
COC1OC2COC(c3ccccc3)OC2C2OC12 (stereo not given) | 143.9* | -9.5 | -8.3 | -0.8
Cc1cccc(N(O)C(=O)Nc2cccc(Cl)c2)c1 | 31.3* | -2.1 | -36.7 | -1.5
Cc1nn(C)c(C)c1C(C)NC(=O)c1cc(COc2ccc(F)c(F)c2)on1 (stereo not given) | 40.2* | -1.6 | -3.9 | -0.5
COc1ccccc1CNC(=O)CC1Sc2ccccc2NC1=O (stereo not given) | 62.2* | 1.0 | -13.5 | -0.3
NNc1nc(-c2ccccc2)cc(-c2ccc(Br)cc2)n1 | 0.9 | 1.4 | 1.1 | -0.4
CCN(CC)CCn1c(=S)[nH]c2ccccc2c1=O | -3.9 | 0.5 | -1.0 | -2.4
O=C(Nc1ccccc1)c1cc([N+](=O)[O-])ccc1NC1CCCCC1 | -4.8 | 122.8* | -7.0 | 0.5
COc1ccc(C)cc1S(=O)(=O)Nc1cccc(SC)c1 | -1.6 | 165.5* | -8.0 | -0.6
CCOC(=O)CCn1c(=S)n(CCC(=O)OCC)c2ccccc21 | 54.9* | . | 8.9 | 1.2
CCCCN(c1ccccc1)S(=O)(=O)c1cccc2cccnc12 | 0.0 | 3.5 | -6.7 | 0.8
COc1ccc(S(=O)(=O)NCCC(=O)OCC(=O)c2ccc[nH]2)cc1[N+](=O)[O-] | 45.9* | -9.5 | -16.9 | -0.3
Cc1ccc(S(=O)(=O)NN2C(=O)/C(=C/c3cccc(F)c3)SC2=S)cc1 | 33.1* | 8.5 | -1.9 | -5.7
CCOc1cc(/C=N/NC(=O)c2ccncc2)cc(Cl)c1OS(C)(=O)=O | 53.5* | -0.5 | -9.5 | -4.1

Bioassay records (PubChem BioAssay)
